From ChEMBL document CHEMBL1782036, “Atovaquone derivatives as potent cytotoxic and apoptosis inducing agents” (Bioorg Med Chem Lett, 2009)

System: IMR-90
Experiment: Antiproliferative activity against human IMR90 cells after 72 hrs by MTT assay
Assay type: cell-based
Settings: IMR-90, 72 h

Row | SMILES | IC50
1 | O=C1C=C(N2CCC(c3ccc(Cl)cc3)CC2)C(=O)c2c(O)cccc21 | > 50 µM
2 | O=C1C=C(N2CCC(c3ccccc3)CC2)C(=O)c2c(O)cccc21 | > 50 µM

System: DU-145
Experiment: Induction of apoptosis in human DU145 cells at 5 uM assessed as dead cell level after 72 hrs by AnnexinV conjugated 7- AAD staining by flow cytometry
Assay type: functional
Settings: not given
Summary of the method: (§1)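 Du145 human prostate carcinoma cells exposed to compound for 72 h, then stained with Annexin V and 7-AAD and analysed by flow cytometry. Annexin V detects phosphatidylserine externalised to the outer membrane leaflet, and 7-AAD enters only membrane-compromised cells. Dead cells were those positive for both stains. Untreated cells served as control.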

Row | SMILES | Activity
3 | O=C1C=C(N2CCC(c3ccc(Cl)cc3)CC2)C(=O)c2c(O)cccc21 | 4.69%
4 | O=C1C=C(N2CCC(c3ccccc3)CC2)C(=O)c2c(O)cccc21 | 5.57%

System: DU-145
Experiment: Induction of apoptosis in human DU145 cells at 10 uM assessed as late apoptosis/ necrotic cells level after 72 hrs by AnnexinV conjugated 7- AAD staining by flow cytometry
Assay type: functional
Settings: not given
Summary of the method: (§2)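 Du145 cells were treated for 72 h and stained with Annexin V conjugate plus 7-AAD. Flow cytometry read PS externalization and membrane integrity, scoring cells as live (double negative), early apoptotic, or late apoptotic/necrotic (double positive). Untreated cells served as the control.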

Row | SMILES | Activity
5 | O=C1C=C(N2CCC(c3ccc(Cl)cc3)CC2)C(=O)c2c(O)cccc21 | 87.96%
6 | O=C1C=C(N2CCC(c3ccccc3)CC2)C(=O)c2c(O)cccc21 | 38.3%

System: DU-145
Experiment: Induction of apoptosis in human DU145 cells at 10 uM assessed as early apoptosis level after 72 hrs by AnnexinV conjugated 7- AAD staining by flow cytometry
Assay type: functional
Settings: not given
Summary of the method: as §2

Row | SMILES | Activity
7 | O=C1C=C(N2CCC(c3ccc(Cl)cc3)CC2)C(=O)c2c(O)cccc21 | 8.88%
8 | O=C1C=C(N2CCC(c3ccccc3)CC2)C(=O)c2c(O)cccc21 | 3.17%

System: DU-145
Experiment: Growth inhibition of human DU145 cells after 72 hrs by MTT assay
Assay type: functional, cell-based
Settings: DU-145, 72 h
Summary of the method: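 Du145 human prostate carcinoma cells were screened by MTT cell-growth inhibition assay. IC50 values are means of three experiments.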

Row | IC50 | SMILES
9 | 32.2 µM | O=C1C=C(N2CCN(c3ccc(F)c(Cl)c3)CC2)C(=O)c2ccccc21
10 | 29.5 µM | O=C1C=C(N2CCN(c3ccc(Cl)cc3)CC2)C(=O)c2ccccc21
11 | 8.3 µM | O=C1C=C(N2CCN(c3cccc(Cl)c3)CC2)C(=O)c2ccccc21
12 | 9.9 µM | O=C1C=C(N2CCN(c3ccccc3)CC2)C(=O)c2ccccc21
13 | 17.8 µM | COc1ccc(N2CCN(C3=CC(=O)c4ccccc4C3=O)CC2)cc1OC
14 | 22.4 µM | O=C1C(N2CCN(c3ccc(F)cc3)CC2)=CC(=O)c2c(O)cccc21

Row | SMILES | IC50
15 | O=C1C=C(N2CCC(c3ccc(Cl)cc3)CC2)C(=O)c2c(O)cccc21 | 2.6 µM
16 | O=C1C=C(N2CCC(c3ccccc3)CC2)C(=O)c2c(O)cccc21 | 3 µM

System: HT-29
Experiment: Antiproliferative activity against human HT-29 cells after 72 hrs by MTT assay
Assay type: functional, cell-based
Settings: HT-29, 72 h

Row | SMILES | IC50
17 | O=C1C=C(N2CCC(c3ccc(Cl)cc3)CC2)C(=O)c2c(O)cccc21 | 6.9 µM
18 | O=C1C=C(N2CCC(c3ccccc3)CC2)C(=O)c2c(O)cccc21 | 5.4 µM

System: MOLT-4
Experiment: Antiproliferative activity against human MOLT4 cells after 72 hrs by MTT assay
Assay type: functional, cell-based
Settings: MOLT-4, 72 h

Row | SMILES | IC50
19 | O=C1C=C(N2CCC(c3ccc(Cl)cc3)CC2)C(=O)c2c(O)cccc21 | > 50 µM
20 | O=C1C=C(N2CCC(c3ccccc3)CC2)C(=O)c2c(O)cccc21 | 2.7 µM

System: DU-145
Experiment: Induction of apoptosis in human DU145 cells at 5 uM assessed as live cell level after 72 hrs by AnnexinV conjugated 7- AAD staining by flow cytometry
Assay type: functional
Settings: not given
Summary of the method: as §2

Row | SMILES | Activity
21 | O=C1C=C(N2CCC(c3ccc(Cl)cc3)CC2)C(=O)c2c(O)cccc21 | 52.14%
22 | O=C1C=C(N2CCC(c3ccccc3)CC2)C(=O)c2c(O)cccc21 | 53.01%

System: DU-145
Experiment: Induction of apoptosis in human DU145 cells at 5 uM assessed as late apoptosis/ necrotic cells level after 72 hrs by AnnexinV conjugated 7- AAD staining by flow cytometry
Assay type: functional
Settings: not given
Summary of the method: as §2

Row | SMILES | Activity
23 | O=C1C=C(N2CCC(c3ccc(Cl)cc3)CC2)C(=O)c2c(O)cccc21 | 35.95%
24 | O=C1C=C(N2CCC(c3ccccc3)CC2)C(=O)c2c(O)cccc21 | 37.56%

System: DU-145
Experiment: Induction of apoptosis in human DU145 cells at 5 uM assessed as early apoptosis level after 72 hrs by AnnexinV conjugated 7- AAD staining by flow cytometry
Assay type: functional
Settings: not given
Summary of the method: as §2

Row | SMILES | Activity
25 | O=C1C=C(N2CCC(c3ccc(Cl)cc3)CC2)C(=O)c2c(O)cccc21 | 7.22%
26 | O=C1C=C(N2CCC(c3ccccc3)CC2)C(=O)c2c(O)cccc21 | 3.87%

System: not listed separately
Experiment: Antiproliferative activity against human L78 cells after 72 hrs by MTT assay
Assay type: functional, cell-based
Settings: L78, 72 h

Row | SMILES | IC50
27 | O=C1C=C(N2CCC(c3ccc(Cl)cc3)CC2)C(=O)c2c(O)cccc21 | 40.6 µM
28 | O=C1C=C(N2CCC(c3ccccc3)CC2)C(=O)c2c(O)cccc21 | 13.4 µM

System: U-251
Experiment: Antiproliferative activity against human U251 cells after 72 hrs by MTT assay
Assay type: functional, cell-based
Settings: U-251, 72 h

Row | SMILES | IC50
29 | O=C1C=C(N2CCC(c3ccc(Cl)cc3)CC2)C(=O)c2c(O)cccc21 | 6.1 µM
30 | O=C1C=C(N2CCC(c3ccccc3)CC2)C(=O)c2c(O)cccc21 | 10.8 µM

System: A549
Experiment: Antiproliferative activity against human A549 cells after 72 hrs by MTT assay
Assay type: functional, cell-based
Settings: A549, 72 h

Row | SMILES | IC50
31 | O=C1C=C(N2CCC(c3ccc(Cl)cc3)CC2)C(=O)c2c(O)cccc21 | 17.2 µM
32 | O=C1C=C(N2CCC(c3ccccc3)CC2)C(=O)c2c(O)cccc21 | > 50 µM

System: MCF7
Experiment: Antiproliferative activity against human MCF7 cells after 72 hrs by MTT assay
Assay type: functional, cell-based
Settings: MCF7, 72 h

Row | SMILES | IC50
33 | O=C1C=C(N2CCC(c3ccc(Cl)cc3)CC2)C(=O)c2c(O)cccc21 | 20.5 µM
34 | O=C1C=C(N2CCC(c3ccccc3)CC2)C(=O)c2c(O)cccc21 | 8.8 µM

System: SGC-7901
Experiment: Antiproliferative activity against human SGC7901 cells after 72 hrs by MTT assay
Assay type: functional, cell-based
Settings: SGC-7901, 72 h

Row | SMILES | IC50
35 | O=C1C=C(N2CCC(c3ccc(Cl)cc3)CC2)C(=O)c2c(O)cccc21 | > 50 µM
36 | O=C1C=C(N2CCC(c3ccccc3)CC2)C(=O)c2c(O)cccc21 | 11.1 µM

System: OS-RC-2
Experiment: Antiproliferative activity against human OS-RC2 cells after 72 hrs by MTT assay
Assay type: functional, cell-based
Settings: OS-RC-2, 72 h

Row | SMILES | IC50
37 | O=C1C=C(N2CCC(c3ccc(Cl)cc3)CC2)C(=O)c2c(O)cccc21 | 5.2 µM
38 | O=C1C=C(N2CCC(c3ccccc3)CC2)C(=O)c2c(O)cccc21 | 0.7 µM

System: KB
Experiment: Antiproliferative activity against human KB cells after 72 hrs by MTT assay
Assay type: functional, cell-based
Settings: not given

Row | SMILES | IC50
39 | O=C1C=C(N2CCC(c3ccc(Cl)cc3)CC2)C(=O)c2c(O)cccc21 | 14 µM
40 | O=C1C=C(N2CCC(c3ccccc3)CC2)C(=O)c2c(O)cccc21 | 2.2 µM

System: DU-145
Experiment: Induction of apoptosis in human DU145 cells at 10 uM assessed as dead cell level after 72 hrs by AnnexinV conjugated 7- AAD staining by flow cytometry
Assay type: functional
Settings: not given
Summary of the method: as §1

Row | SMILES | Activity
41 | O=C1C=C(N2CCC(c3ccc(Cl)cc3)CC2)C(=O)c2c(O)cccc21 | 1.21%
42 | O=C1C=C(N2CCC(c3ccccc3)CC2)C(=O)c2c(O)cccc21 | 7.68%

System: HepG2
Experiment: Antiproliferative activity against human HepG2 cells after 72 hrs by MTT assay
Assay type: functional, cell-based
Settings: HepG2, 72 h

Row | SMILES | IC50
43 | O=C1C=C(N2CCC(c3ccc(Cl)cc3)CC2)C(=O)c2c(O)cccc21 | 5.4 µM
44 | O=C1C=C(N2CCC(c3ccccc3)CC2)C(=O)c2c(O)cccc21 | 9.7 µM

System: HeLa
Experiment: Antiproliferative activity against human HeLa cells after 72 hrs by MTT assay
Assay type: functional, cell-based
Settings: not given

Row | SMILES | IC50
45 | O=C1C=C(N2CCC(c3ccc(Cl)cc3)CC2)C(=O)c2c(O)cccc21 | 18.2 µM
46 | O=C1C=C(N2CCC(c3ccccc3)CC2)C(=O)c2c(O)cccc21 | 8.6 µM

System: HT-1080
Experiment: Antiproliferative activity against human HT1080 cells after 72 hrs by MTT assay
Assay type: functional, cell-based
Settings: HT-1080, 72 h

Row | SMILES | IC50
47 | O=C1C=C(N2CCC(c3ccc(Cl)cc3)CC2)C(=O)c2c(O)cccc21 | 22.4 µM
48 | O=C1C=C(N2CCC(c3ccccc3)CC2)C(=O)c2c(O)cccc21 | 11.1 µM

System: DU-145
Experiment: Induction of apoptosis in human DU145 cells at 10 uM assessed as live cell level after 72 hrs by AnnexinV conjugated 7- AAD staining by flow cytometry
Assay type: functional
Settings: not given
Summary of the method: as §2

Row | SMILES | Activity
49 | O=C1C=C(N2CCC(c3ccc(Cl)cc3)CC2)C(=O)c2c(O)cccc21 | 1.95%
50 | O=C1C=C(N2CCC(c3ccccc3)CC2)C(=O)c2c(O)cccc21 | 50.85%
